According to ChEMBL document CHEMBL1154282, “Identification of antiadipogenic constituents of the rhizomes of Anemarrhena asphodeloides” (J Nat Prod, 2009):

Tested on: 3T3-L1
Test: Antiadipogenic activity against mouse 3T3L1 cells assessed as inhibition of differentiation after 7 days by oil-red O staining
Type: functional, cell-based
Settings: 3T3-L1, 168 h
Procedure, shortened: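 Mouse 3T3-L1 preadipocytes grown to confluence for 48 h, then induced (day 0) in DMEM with 10% FBS, insulin 5 µg/mL, 10 µM rosiglitazone, 1 µM dexamethasone; after 48 h switched to 10% FBS/DMEM + 5 µg/mL insulin, then 10% FBS/DMEM every other day. Compounds added day 0, refreshed every 2 days. Day 7: PBS wash, 10% formalin 10 min, Oil-red O 1 h RT, dye eluted in isopropanol, A500; IC50 derived.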

Row | SMILES | IC50
1 | Oc1ccc(/C=C/c2cc(O)cc(O)c2)cc1 [RESVERATROL] | 31.4 µM
2 | O=C1/C(=C/c2ccc(O)cc2)COc2cc(O)cc(O)c21 | > 100 µM
3 | COc1ccc(CCCc2ccc(O)cc2)c(O)c1 [BROUSSONIN A] | 74.5 µM
4 | Cc1c(O)cc2c(c1O)C(=O)/C(=C/c1ccc(O)cc1)CO2 | > 100 µM
5 | C=C[C@H](/C=C\c1ccc(O)cc1)c1ccc(O)cc1 [NYASOL] | > 100 µM
6 | O=C(/C=C/c1ccc(O)cc1)c1ccc(O)cc1O [ISOLIQUIRITIGENIN] | 96.4 µM
7 | C=C[C@H](/C=C\c1ccc(OC)cc1)c1ccc(O)cc1 | 45.9 µM
8 | O=C(C#Cc1ccc(O)cc1)c1ccc(O)cc1 [ANEMARCHALCONYN] | 5.3 µM
9 | COc1cc(O)ccc1C(=O)/C=C/c1ccc(O)cc1 | 41.8 µM
